# A1 apoptosis 2 – blocks A1, raising caspase activity; 24,000 tested, under 10 active; caspase activation, % (test concentration not listed); AID 2465; MEF A1-2A-BIM cells, caspase-Glo luminescence, 3 h; percent of clofoctol response, DMSO zero; in the data active = caspase activation above about 5.9%
#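 Material: A1-2A-BIM-expressing MEF cells. Buffer or medium: RPMI-1640 plus 10% FBS. Incubation: cells settled overnight, compound exposure 3 h at 37 °C, 5% CO2. Signal: Caspase-Glo 3/7 luminescence, 1 h at room temperature.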
# T cruzi intra – blocks T. cruzi growth inside host cells. activity score (inhibition), % at 5.01 µM. intracellular Trypanosoma cruzi in host cells, plate reader. 22,000 compounds, 4.9% hits; in the data active = activity score above about 55%;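 also: parasites and compound incubated about four days before reading; 0% = median of neutral control wells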
# INS-1E rescue – rescue of cytokine-induced death in INS-1E beta cells; 20,000 compounds, 0.1% hits; protection from cytokine-induced ATP loss, % at 10 µM; INS-1E cytokine-induced death, ATP luminescence, 48 h; normalised: neutral wells 0, positive control 100; AID 488910;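 active = mean replicate protection from cytokine-induced ATP loss at least 50% and at least 75% of replicates each reaching 50%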
#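 Assay system – rat INS-1E insulinoma cell line · Quantity – 8000 cells per well · Buffer or medium – RPMI without phenol red, 5% FBS · Schedule – 48 h co-treatment, 10 min post-lysis read · Technique – luminescent ATP assay (CellTiter-Glo)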
# An asterisk follows results filed as active; . = not tested or not shown. The sample as a whole holds a higher share of hits than the screen did.
SMILES,A1 apoptosis 2,T cruzi intra,INS-1E rescue
COc1cc(Br)cc(/C=N/NC(=O)CCCCCCC(=O)O)c1O,-0.5,-9.8,12.8
O=C(CCCCC(=O)NN=C1CCCCCCC1)NO,0.4,12.6,5.3
C[C@@H]1CCCCO[C@H](CN(C)Cc2ccc(C(=O)Nc3ccccc3N)cc2)[C@@H](C)CN([C@H](C)CO)C(=O)c2cc(NS(=O)(=O)c3ccccc3)ccc2O1,-1.3,.,.
C[C@H]1CN([C@@H](C)CO)C(=O)c2cc(NS(=O)(=O)c3cccs3)ccc2O[C@H]1CN(C)Cc1ccc(C(=O)Nc2ccccc2N)cc1,.,34.9,-7.7
Cc1ccc(S(=O)(=O)Nc2ccc3c(c2)CC(=O)N([C@H](C)CO)C[C@H](C)[C@H](CN(C)Cc2ccc(C(F)(F)F)cc2)O3)cc1,.,33.7,-5.5
C[C@@H]1CCCCO[C@H](CN(C)Cc2ccc(Cl)c(Cl)c2)[C@@H](C)CN([C@H](C)CO)C(=O)c2cc(NS(=O)(=O)c3cccs3)ccc2O1,.,17.3,-24.2
Cc1ccc(S(=O)(=O)Nc2ccc3c(c2)CC(=O)N([C@H](C)CO)C[C@H](C)[C@@H](CN(C)S(=O)(=O)c2ccc(Cl)cc2)O3)cc1,-0.3,.,.
Cc1cccc(CN(C)C[C@@H]2Oc3ncc(C#CCN(C)C)cc3C(=O)N([C@H](C)CO)C[C@@H]2C)c1,.,2.7,.
NC(=O)NCC#Cc1ccc2c(c1)[C@]1(C(=O)N2)[C@H](C(=O)Nc2nc3ccccc3s2)[C@H]2C(=O)O[C@H](c3ccccc3)[C@H](c3ccccc3)N2[C@@H]1c1ccccc1OCCO,0.0,.,.
C[C@@H]1CN([C@H](C)CO)C(=O)Cc2cc(NC(=O)Nc3ccc(C(F)(F)F)cc3)ccc2O[C@H]1CN(C)Cc1ccc(Oc2ccccc2)cc1,0.3,61.6*,-15.8
COC(=O)CCCCCCC(=O)N/N=C/c1cc(Br)ccc1O,-0.4,23.6,-1.2
Cc1noc(C)c1S(=O)(=O)Nc1ccc2c(c1)CC(=O)N([C@@H](C)CO)C[C@@H](C)[C@@H](CN(C)Cc1ccc(C(F)(F)F)cc1)O2,-1.2,34.4,-10.0
C[C@@H]1CN([C@@H](C)CO)C(=O)Cc2cc(NS(=O)(=O)c3cccs3)ccc2O[C@@H]1CN(C)Cc1ccc(C(=O)Nc2ccccc2N)cc1,-0.1,62.5*,-6.5
COc1ccc(NC(=O)Nc2cccc3c2O[C@@H](CN(C)Cc2ccc(C(=O)Nc4ccccc4N)cc2)[C@@H](C)CN([C@H](C)CO)C3=O)cc1,-1.0,.,.
[N-]=[N+]=Nc1cccc(C(=O)NCCc2c[nH]c3ccccc23)c1,0.8,.,.
CC(C)(C)OC(=O)NC1(/C=N/NC(=O)c2cccc(C(=O)NO)c2)CCCC1,.,-8.8,-12.5
C[C@@H]1CCCCO[C@H](CN(C)C(=O)Nc2ccc(C(F)(F)F)cc2)[C@@H](C)CN([C@H](C)CO)C(=O)c2cc(NC(=O)NC3CCCCC3)ccc2O1,.,67.8*,-4.0
C[C@H](CO)N1C[C@H](C)[C@H](CN(C)S(=O)(=O)c2cccs2)Oc2ccc(NC(=O)Nc3ccc(C(F)(F)F)cc3)cc2CC1=O,-0.7,40.9,-21.5
Cc1ccc(S(=O)(=O)Nc2ccc3c(c2)C(=O)N([C@H](C)CO)C[C@H](C)[C@H](CN(C)S(=O)(=O)c2ccccc2)O3)cc1,-1.4,74.4*,.
C[C@@H]1CN([C@@H](C)CO)C(=O)Cc2cc(NS(=O)(=O)c3ccc(Cl)cc3)ccc2O[C@@H]1CN(C)S(=O)(=O)c1ccccc1,0.6,46.9,9.7
O=C(N/N=C/c1cn(S(=O)(=O)c2ccccc2)c2ccccc12)c1ccccc1O,.,-9.1,-24.6
C[C@H](CO)N1C[C@H](C)[C@H](CN(C)C(=O)Nc2ccc3c(c2)OCO3)Oc2ncc(C#Cc3ccc(F)cc3)cc2C1=O,1.9,-16.9,-2.5
C[C@H]1CCCCO[C@H](CN(C)C(=O)Nc2ccc(C(F)(F)F)cc2)[C@@H](C)CN([C@@H](C)CO)C(=O)c2cc(NC(=O)Cc3ccccc3)ccc2O1,1.4,.,.
C[C@@H]1CN([C@@H](C)CO)C(=O)c2cccc(NC(=O)c3ccncc3)c2O[C@H]1CN(C)CC1CCCCC1,.,76.4*,-6.9
[N-]=[N+]=NC[C@H](Cc1ccccc1)NC(=O)c1ccccc1,-1.2,.,.
C[C@@H]1CN([C@@H](C)CO)C(=O)c2cccc(NC(=O)c3ccncc3)c2O[C@H]1CN(C)Cc1ccccc1,.,79.3*,8.0
COC(=O)CCCCCCC(=O)N=NC=C1C=CN(O)C=C1,.,-11.0,11.1
COc1ccc(S(=O)(=O)N(C)C[C@H]2Oc3ccc(NC(=O)Nc4ccc(C(F)(F)F)cc4)cc3CC(=O)N([C@@H](C)CO)C[C@H]2C)cc1,0.0,64.5*,-12.2
